Assay results reported in PMC4876928 (Clinical cancer research : an official journal of the …, 2016).

Columns and labels:
[1] = Phase I safety and tolerability: DLTs, MTD, adverse events; assay type: in vivo, human
[2] = Plasma pharmacokinetics in patients; assay type: in vivo, human; conditions: for half-life: human, plasma, po
Outline: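 Oral test compound was given as a single dose on day 1 (7-day run-in for terminal half-life), then QD from day 8. PPI cohort: rabeprazole 20 mg days 4-7, co-dosed day 8, intensive sampling day 8. Quantified by LC-MS/MS.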

[3] = All patients in study (n=120), G3
[4] = All patients in study (n=120), ≤G2
[5] = All patients in study (n=120), ≥G4

Cc1c(CN2CCN(C(=O)[C@H](C)O)CC2)sc2c(N3CCOCC3)nc(-c3cnc(N)nc3)nc12 [apitolisib]
Liver dysfunction (abnormal LFTs), treatment related AE, n (%) ([1]; 40mg 28/28d (n=51), ≥G4): 0
Mucosal inflammation, treatment related AE, n (%) ([1]; 40mg 28/28d (n=51), ≥G4): 0
Nausea, treatment related AE, n (%) ([1]; 40mg 28/28d (n=51), ≥G4): 0
Patients with any AE related to apitolisib, n (%) ([1]; 40mg 28/28d (n=51), ≥G4): 5 (10%)
Pneumonitis, treatment related AE, n (%) ([1]; 40mg 28/28d (n=51), ≥G4): 2 (4%)
Pruritus, treatment related AE, n (%) ([1]; 40mg 28/28d (n=51), ≥G4): 0
Rash (maculopapular, pruritic, macular, erythematous, generalized), treatment related AE, n (%) ([1]; 40mg 28/28d (n=51), ≥G4): 0
Vomiting, treatment related AE, n (%) ([1]; 40mg 28/28d (n=51), ≥G4): 0
DLTs, Description ([1]; 70 mg 21/28 d, stage 1): G3 maculopapular rash and G3 fasting hyperglycemia
treatment related deaths on study ([1]; 1 at 50 mg QD 21/28, 3 at 40 mg QD 28/28): 4
patients requiring treatment discontinuation for rash ([1]; 4 patients in stage 2 (2 at 40 mg and 2 at 30 mg QD)): 5.1%
DLTs, Description ([1]; All doses, stage 1): Hyperglycemia (n=2) Rash
Decreased appetite, treatment related AE, n (%) [1, 3]: 0
Diarrhea, treatment related AE, n (%) [1, 3]: 11 (9%)
Dry skin, treatment related AE, n (%) [1, 3]: 1 (1%)
Fatigue, treatment related AE, n (%) [1, 3]: 7 (6%)
Hyperglycemia, treatment related AE, n (%) [1, 3]: 18 (15%)
Liver dysfunction (abnormal LFTs), treatment related AE, n (%) [1, 3]: 9 (8%)
Mucosal inflammation, treatment related AE, n (%) [1, 3]: 4 (3%)
Nausea, treatment related AE, n (%) [1, 3]: 2 (2%)
Patients with any AE related to apitolisib, n (%) [1, 3]: 51 (42%)
Pneumonitis, treatment related AE, n (%) [1, 3]: 4 (3%)
Pruritus, treatment related AE, n (%) [1, 3]: 1 (1%)
Rash (maculopapular, pruritic, macular, erythematous, generalized), treatment related AE, n (%) [1, 3]: 14 (12%)
Vomiting, treatment related AE, n (%) [1, 3]: 1 (1%)
Decreased appetite, treatment related AE, n (%) [1, 4]: 42 (35%)
Diarrhea, treatment related AE, n (%) [1, 4]: 60 (50%)
Dry skin, treatment related AE, n (%) [1, 4]: 16 (13%)
Fatigue, treatment related AE, n (%) [1, 4]: 73 (61%)
Hyperglycemia, treatment related AE, n (%) [1, 4]: 9 (8%)
Liver dysfunction (abnormal LFTs), treatment related AE, n (%) [1, 4]: 4 (3%)
Mucosal inflammation, treatment related AE, n (%) [1, 4]: 27 (23%)
Nausea, treatment related AE, n (%) [1, 4]: 48 (40%)
Patients with any AE related to apitolisib, n (%) [1, 4]: 60 (50%)
Pneumonitis, treatment related AE, n (%) [1, 4]: 8 (7%)
Pruritus, treatment related AE, n (%) [1, 4]: 22 (18%)
Rash (maculopapular, pruritic, macular, erythematous, generalized), treatment related AE, n (%) [1, 4]: 47 (39%)
Vomiting, treatment related AE, n (%) [1, 4]: 24 (20%)
Decreased appetite, treatment related AE, n (%) [1, 5]: 0
Diarrhea, treatment related AE, n (%) [1, 5]: 0
Dry skin, treatment related AE, n (%) [1, 5]: 0
Fatigue, treatment related AE, n (%) [1, 5]: 0
Hyperglycemia, treatment related AE, n (%) [1, 5]: 2 (2%)
Liver dysfunction (abnormal LFTs), treatment related AE, n (%) [1, 5]: 0
Mucosal inflammation, treatment related AE, n (%) [1, 5]: 0
Nausea, treatment related AE, n (%) [1, 5]: 0
Patients with any AE related to apitolisib, n (%) [1, 5]: 8 (7%)
Pneumonitis, treatment related AE, n (%) [1, 5]: 2 (2%)
Pruritus, treatment related AE, n (%) [1, 5]: 0
Rash (maculopapular, pruritic, macular, erythematous, generalized), treatment related AE, n (%) [1, 5]: 0
Vomiting, treatment related AE, n (%) [1, 5]: 0
maximum tolerated dose (MTD) ([1]; QD, 21/28-day schedule, DLT <33.3%): 50 mg
recommended phase 2 dose (RP2D) ([1]; QD, 28/28-day schedule, except MPM patients): 40 mg
recommended dose for MPM ([1]; QD, 28/28 schedule, malignant pleural mesothelioma patients): 30 mg
maximum administered dose (MAD) ([1]; QD, continuous 28/28 schedule): 50 mg
diarrhea, treatment related ≥G3 ([1]; RP2D 40 mg QD): 10%
fatigue, treatment related ≥G3 ([1]; RP2D 40 mg QD): 4%
hyperglycemia, treatment related ≥G3 ([1]; RP2D 40 mg QD): 18%
liver dysfunction, treatment related ≥G3 ([1]; RP2D 40 mg QD): 12%
mucosal inflammation, treatment related ≥G3 ([1]; RP2D 40 mg QD): 6%
pneumonitis, treatment related ≥G3 ([1]; RP2D 40 mg QD): 8%
rash, treatment related ≥G3 ([1]; RP2D 40 mg QD): 14%
pneumonitis cases reported on study ([1]; all patients, six severe): 14
MTD ([1]; continuous 28/28 schedule): not reached
dose reductions due to diarrhea ([1]; human, in vivo, oral): 2 n
dose reductions due to mucosal inflammation ([1]; human, in vivo, oral): 2 n
dose reductions due to pneumonitis ([1]; human, in vivo, oral): 2 n
rate of severe pneumonitis (grade ≥3) ([1]; in vivo): 8%
patients with pneumonitis outside the DLT window ([1]; stage 1, including 3 severe cases): 8 patients
half-life ([2]; mean terminal elimination half-life, patients): 11.3 h
half-life ([2]; terminal elimination half-life, range, patients): 3.26 to 45.4 h
time of peak mean plasma concentration after dose ([2]; oral, patients): 1 to 2 h
impact of PPI on apitolisib PK ([2]; rabeprazole 20 mg daily for 5 days, 6 patients): no significant impact
accumulation ([2]; repeated QD doses): less than 1.2
